# Results reported in paper PMC4084610 (Advances in pharmacology (San Diego, Calif.), 2014).
# “Also recorded” adds a separate entry of the source. Like-named read-outs stand apart in the source and are kept apart here.
# Assays:
# rats = conditions: cited from earlier work
# VMAT2 [1] = target: T1, VMAT2 (Rattus norvegicus, UniProt Q01827); format: biochemical
# VMAT2 [2] = target: T1, VMAT2; format: binding; conditions: whole rat brain vesicles, mean±SEM; for Ki: read-out: [3H]DTBZ binding Ki, 5 nM [3H]DTBZ
# [3] = test system: fractional DOPAC release from rat striatal slice preparations; assay: Fractional DOPAC release from superfused striatal slices; format: cell-based; conditions: 30 min superfusion before METH, 0.3–30 μM
# Method in brief: (§1)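 Rat coronal striatal slices are preincubated 60 min at 34 °C in Krebs buffer, then superfused at 1 ml/min for 60 min. Two 5-min basal samples are collected into 0.1 M perchloric acid. Test compound (one concentration per slice, 0.3–30 μM) runs 30 min, then with 5 μM METH for 15 min, then alone for 20 min. Buffer-control and METH-control slices are included. Superfusate is ascorbate-oxidase treated and analysed by HPLC-electrochemical detection.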
# VMAT2 [4] = target: T1, VMAT2; assay: Kinetic analysis of inhibition of [3H]DA uptake at VMAT2; format: biochemical; conditions: for Vmax of [3H]DA uptake at VMAT2: analog at its Ki concentration, control 29.9±4.30; for Mechanism of VMAT2 inhibition: kinetic analysis of [3H]DA uptake
# Method in brief: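 Rat synaptic vesicle suspension was added to assay buffer containing inhibitor or buffer (control), plus [3H]DA across 0.001–5.0 μM. Incubation ran 8 min and was stopped by filtration, then filter-retained radioactivity was counted. Nonspecific uptake was defined with Ro4-1284 (10 μM).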
# DAT [5] = target: T2, DAT (Rattus norvegicus, UniProt P23977); assay: Inhibition of [3H]DA uptake at DAT in synaptosomal preparations; format: biochemical; conditions: read-out: DAT Ki value ([3H]DA uptake); synaptosomes
# T2 sequence (P23977 whole entry): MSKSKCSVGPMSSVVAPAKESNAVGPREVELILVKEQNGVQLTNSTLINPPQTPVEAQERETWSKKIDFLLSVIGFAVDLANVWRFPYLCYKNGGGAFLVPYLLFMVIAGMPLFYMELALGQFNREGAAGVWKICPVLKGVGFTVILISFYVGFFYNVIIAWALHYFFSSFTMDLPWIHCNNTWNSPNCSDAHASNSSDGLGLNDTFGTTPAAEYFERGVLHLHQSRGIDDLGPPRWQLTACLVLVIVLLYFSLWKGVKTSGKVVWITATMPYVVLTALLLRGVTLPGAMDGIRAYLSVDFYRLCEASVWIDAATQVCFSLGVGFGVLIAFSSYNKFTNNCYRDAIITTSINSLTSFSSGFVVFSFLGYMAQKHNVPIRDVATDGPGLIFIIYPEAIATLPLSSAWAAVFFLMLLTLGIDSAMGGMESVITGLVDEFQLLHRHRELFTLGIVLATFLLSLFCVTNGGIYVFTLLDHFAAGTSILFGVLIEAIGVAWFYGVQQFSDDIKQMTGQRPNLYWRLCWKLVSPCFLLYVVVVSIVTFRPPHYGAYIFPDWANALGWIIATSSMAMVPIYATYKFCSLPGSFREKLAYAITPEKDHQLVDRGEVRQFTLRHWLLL
# Method in brief: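 Synaptosomes are preincubated with test compound (1 nM–100 μM) for 5 min at 34 °C, then placed on ice. [3H]DA is added from a 0.1 μM solution, followed by a further 10 min at 34 °C. Nonspecific uptake is defined with 10 μM nomifensine.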
# [6] = test system: METH-evoked DA release from striatal slices; assay: Inhibition of METH-evoked DA release from superfused striatal slices; format: cell-based, rat; conditions: for Imax for inhibition of METH-evoked DA release / IC50: METH 5 μM, total DA overflow, striatal slices; for Effect of analog alone on fractional DA release: analog alone in superfusion buffer, 0.3–30 μM; for IC50: read-out: IC50 for inhibition of METH-evoked DA release
# Method in brief: as §1
# Water solubility = format: physicochemical
# METH addicts = conditions: ref NCT00439504; cited from earlier work
# SERT = conditions: ref Miller et al., 2004; cited from earlier work
# DAT [7] = target: T2, DAT; conditions: ref Miller et al., 2004; cited from earlier work
# [8] = test system: METH-evoked DA release from striatal slices; conditions: ref Horton, Siripurapu, Norrholm, et al., 2011; cited from earlier work
# [9] = rat striatal vesicles, mean±SEM
# [10] = read-out: VMAT2 [3H]DA uptake Ki, rat striatal vesicles, 0.1 μM [3H]DA, mean±SEM
# T1 sequence (Q01827 whole entry): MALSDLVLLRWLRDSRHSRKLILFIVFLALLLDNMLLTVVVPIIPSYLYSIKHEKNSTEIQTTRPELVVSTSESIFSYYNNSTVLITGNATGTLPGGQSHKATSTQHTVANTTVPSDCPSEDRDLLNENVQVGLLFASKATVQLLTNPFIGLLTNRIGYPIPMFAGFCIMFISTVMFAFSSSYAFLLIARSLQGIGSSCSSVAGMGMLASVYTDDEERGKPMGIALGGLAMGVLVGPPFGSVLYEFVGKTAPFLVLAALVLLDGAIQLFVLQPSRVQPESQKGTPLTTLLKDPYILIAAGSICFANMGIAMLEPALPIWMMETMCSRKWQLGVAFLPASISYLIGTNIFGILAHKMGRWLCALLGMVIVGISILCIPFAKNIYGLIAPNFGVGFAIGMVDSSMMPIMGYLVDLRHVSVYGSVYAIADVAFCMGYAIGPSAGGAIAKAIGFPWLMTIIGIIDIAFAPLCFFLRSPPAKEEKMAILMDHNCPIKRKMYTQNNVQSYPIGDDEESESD
smiles,measurement,setting,value
"COc1ccc(CC[C@H]2CCC[C@@H](CCc3ccc(OC)cc3)N2C[C@@H](O)CO)cc1 (relative stereo) [GZ-793A, (R)-3-[2,6-cis-di(4-methoxyphenethyl)piperidin-1-yl]propane-1,2-diol]",Effect on cue- and METH-induced reinstatement of METH-seeking,"rats; rats, 15 mg/kg, ref Alvers et al., 2012",decrease reinstatement
"Cl.c1ccc(CC[C@@H]2CC[C@H](CCc3ccccc3)N2)cc1 [AV-1-228, cis-2,5-di-(2-phenethyl)-pyrrolidine hydrochloride]",VMAT2 [3H]DA uptake Imax,VMAT2 [1]; [9],100%
same,Ki,VMAT2 [1]; [10],0.028 ± 0.001 µM
same,Ki,VMAT2 [2],2.66 ± 0.37 µM
same,[3H]DTBZ binding Imax,VMAT2 [2],100%
"c1ccc(C[C@H]2CC[C@@H](Cc3ccccc3)N2)cc1 [AV-2-192, cis-2,5-di(2-benzyl)-pyrrolidine]",VMAT2 [3H]DA uptake Imax,VMAT2 [1]; [9],100%
same,Ki,VMAT2 [1]; read-out: Ki at the DA uptake site on VMAT2,< 0.01 µM
same,Ki,VMAT2 [1]; [10],0.0093 ± 0.00075 µM
same,Ki,VMAT2 [2],1.64 ± 0.12 µM
same,[3H]DTBZ binding Imax,VMAT2 [2],100%
same,Lowest concentration to increase extracellular DOPAC,[3],3 µM
same,Vmax of [3H]DA uptake at VMAT2,VMAT2 [4],29.6 ± 7.28 pmol/min/mg
same,Mechanism of VMAT2 inhibition,VMAT2 [4],competitively inhibit; also recorded: Competitive
same,Ki,DAT [5],2.63 µM
same,Imax for inhibition of METH-evoked DA release,[6],55%
same,Effect of analog alone on fractional DA release,[6],did not alter fractional DA release
same,IC50,[6],5.2 µM
"CN1[C@@H](Cc2ccccc2)CC[C@H]1Cc1ccccc1 [AV-2-197, 1-methyl-cis-2,5-di(2-benzyl)-pyrrolidine]",Increased affinity for the DA uptake site on VMAT2 compared with AV-1-229A,VMAT2 [1],14 orders-of-magnitude
same,VMAT2 [3H]DA uptake Imax,VMAT2 [1]; [9],100%
same,Ki,VMAT2 [1]; [10],0.019 ± 0.00091 µM
same,Ki,VMAT2 [2],2.46 ± 0.42 µM
same,[3H]DTBZ binding Imax,VMAT2 [2],96±1%
same,Lowest concentration to increase extracellular DOPAC,[3],10 µM
same,Vmax of [3H]DA uptake at VMAT2,VMAT2 [4],22.0 ± 4.36 pmol/min/mg
same,Mechanism of VMAT2 inhibition,VMAT2 [4],competitively inhibit; also recorded: Competitive
same,Ki,DAT [5],5.4 µM
same,Imax for inhibition of METH-evoked DA release,[6],63%
same,Effect of analog alone on fractional DA release,[6],did not alter fractional DA release
same,IC50,[6],4.2 µM
"CN1[C@@H](CCc2ccccc2)CCC[C@H]1CCc1ccccc1 [Lobelane, N-methyl-2,6-bis(cis-phenylethyl)piperidine, reference compound]",Water solubility (in words),Water solubility,decreased water solubility
"CN1[C@@H](CC(=O)c2ccccc2)CCC[C@H]1C[C@H](O)c1ccccc1 [Lobeline, reference compound]",Safety in phase 1b clinical trials,METH addicts,safe
same,Effect on locomotor activity in response to METH,"rats; adult male rats, 3 mg/kg 10 min prior to METH 1 mg/kg, 10 consecutive days, ref Miller, Green, et al. (2000)",significantly reduced locomotor activity
"CN1C(/C=C\c2ccccc2)CCCC1/C=C\c1ccccc1 (stereo not drawn) [MTD, N-methyl-2,6-bis(cis-phenylethenyl) piperidine]",Water solubility (in words),Water solubility,limited solubility
same,Fold lower affinity for SERT compared with lobeline,SERT,6.5 fold
same,Fold higher affinity for DAT compared with lobeline,DAT [7],100 fold
"CN1C/C(=C\c2ccc(Cl)cc2Cl)C/C(=C/c2ccc(Cl)cc2Cl)C1 [UKMH-106, (3Z,5Z)-3,5-bis(2,4-dichlorobenzylidene)-1-methylpiperidine]",Inhibition of METH-evoked DA release (in words),[8],inhibited
same,Water solubility (in words),Water solubility,improved water solubility
